The results in this text go back to ChEMBL document CHEMBL1687885, “Ethanesulfohydroxamic acid ester prodrugs of nonsteroidal anti-inflammatory drugs (NSAIDs): synthesis, nitric oxide and nitroxyl release, cyclooxygenase inhibition, anti-inflammatory, and ulcerogenicity index studies” (J Med Chem, 2011).

The IC50 is the concentration needed to halve the response being measured. The low end stands for higher potency, the high end for lower potency. What is called inhibition in vivo is how much of the control response was suppressed.

Data set [1] can be described thus: Chemical stability of the compound in phosphate buffered containg rat serum of pH 7.4 assessed as NO release at 50 uM after 1.5 hr by Griess assay. As to conditions: pH 7.4, 1.5 h. (In general: Griess reagent forms a coloured azo dye with nitrite.)
Data set [2] can be described thus: Induction of HNO release per mol of compound in 0.6 mL MeOH and 0.2 mL of 1 M NaOH after 2 hr by gas chromatographic analysis. The format is physicochemical. The gist of the method: (§1)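 HNO measured indirectly as N2O under anaerobic conditions: compound at 50 mM in 0.6 mL MeOH plus 0.2 mL 1 M NaOH; headspace (0.25 mL) injected at 2 and 24 h onto GC with thermal conductivity detector and Porapak Q column. % based on 2 mol HNO per mol N2O; mean of three experiments.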

The nature of data set [3]: Induction of HNO release per mol of compound in 0.6 mL MeOH, 0.2 mL of 1 M NaOH and 100 mM glutathione after 24 hr by gas chromatographic analysis. The class given is physicochemical. The procedure, abridged: (§2)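 Compound 50 mM in MeOH-based solvent containing 100 mM glutathione and 250 mM NaOH (25 mM NaOH for some compounds); headspace N2O sampled at 2 and 24 h by GC with thermal conductivity detection. % HNO from 2 mol HNO per mol N2O; mean of three.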

The nature of data set [4]: Induction of HNO release per mol of compound in 0.6 mL MeOH, 0.2 mL of 1 M NaOH and 100 mM glutathione after 2 hr by gas chromatographic analysis. The format is physicochemical. The procedure, abridged:
as §2

Data set [5] is described as follows: Induction of HNO release per mol of compound in 0.6 mL MeOH and 0.2 mL of 700 mM Tris buffer solution after 24 hr by gas chromatographic analysis.
Data set [6] relates to Rattus norvegicus. Kind of data set: Ulcerogenic activity in 12 fasting Sprague-Dawley rat assessed as ulcer index at 80 umol/kg, po measured after 6 hrs by magnifier lenses. The class given is toxicity, organism-based. To be noted: in vivo. The gist of the method: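 Rats fasted (water allowed) 12 h, then given 80 μmol/kg orally suspended in 1.7 mL 1% methylcellulose; vehicle controls. After 6 h, CO2 euthanasia; stomachs opened along greater curvature, rinsed, ulcers counted and measured with magnifier lenses. UI = summed ulcer length (mm) per stomach averaged over n = 3 per group.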

The test system of data set [7] is Rattus norvegicus. The data set can be described thus: Antiinflammatory activity in po dosed Sprague-Dawley rat assessed as inhibition of carrageenam-induced paw edema administered 1 hr before carrageenan challenge measured after 3 hrs by Plethysmometer. The class given is functional. To be noted: read-out: ID50 (the source's name). The gist of the method: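 Male Sprague-Dawley rats (160-180 g), three per group; compounds suspended in water with 1% methyl cellulose given orally at no fewer than three doses (2.8-112 mg/kg range) 1 h before subplantar injection of 0.05 mL 1% carrageenan in 0.9% NaCl into right hind paw. Vehicle-only controls. Paw volume measured by plethysmometer at 0 and 3 h; ID50 from dose-response curve.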

Data set [8] in a line: Induction of HNO release per mol of compound in 0.6 mL MeOH and 0.2 mL of 700 mM Tris buffer solution after 2 hr by gas chromatographic analysis.
Data set [9] can be described thus: Induction of HNO release per mol of compound in 0.6 mL MeOH and 0.2 mL of 1 M NaOH after 24 hr by gas chromatographic analysis. The class given is physicochemical. The procedure, abridged: as §1
The target in data set [10] is T1, Prostaglandin G/H synthase 1 (Ovis aries, UniProt P05979).
T1 sequence (P05979 whole entry): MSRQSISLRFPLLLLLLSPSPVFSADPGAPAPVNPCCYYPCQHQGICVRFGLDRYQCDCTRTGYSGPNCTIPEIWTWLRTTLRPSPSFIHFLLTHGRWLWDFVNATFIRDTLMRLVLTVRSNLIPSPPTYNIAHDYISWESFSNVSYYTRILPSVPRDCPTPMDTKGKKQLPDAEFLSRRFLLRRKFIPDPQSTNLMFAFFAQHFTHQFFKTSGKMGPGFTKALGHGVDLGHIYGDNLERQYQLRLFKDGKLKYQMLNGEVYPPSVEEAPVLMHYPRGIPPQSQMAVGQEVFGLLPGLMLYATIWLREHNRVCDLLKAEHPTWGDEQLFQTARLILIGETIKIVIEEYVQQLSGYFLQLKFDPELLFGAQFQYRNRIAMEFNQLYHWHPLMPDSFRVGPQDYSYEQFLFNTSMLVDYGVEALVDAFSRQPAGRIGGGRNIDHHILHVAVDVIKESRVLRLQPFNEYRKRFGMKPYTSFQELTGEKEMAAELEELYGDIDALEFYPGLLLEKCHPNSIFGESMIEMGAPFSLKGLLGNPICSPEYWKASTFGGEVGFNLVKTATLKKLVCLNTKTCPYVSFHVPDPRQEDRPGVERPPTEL
Kind of data set: Inhibition of ovine COX-1.

Data set [11] is described as follows: Chemical stability of the compound in phosphate buffered saline of pH 7.4 assessed as NO release at 50 uM after 1.5 hr by Griess assay. As to conditions: buffer, pH 7.4, 1.5 h.
Data set [12] has as its system Rattus norvegicus. The data set can be described thus: Antiinflammatory activity in Sprague-Dawley rat assessed as inhibition of carrageenam-induced paw edema at 327 umol/kg, po administered 1 hr before carrageenan challenge measured after 3 hrs by Plethysmometer. The format is functional. The procedure, abridged: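 Male Sprague-Dawley rats (160-180 g), three per group. Test agent was suspended in water with 1% methylcellulose and given orally 1 h before 0.05 mL 1% carrageenan in 0.9% NaCl was injected subcutaneously under the plantar skin of the right hind paw. Controls received vehicle only. Paw volume was measured at 0 and 3 h by plethysmometer. Result is % inhibition of inflammation, n = 3, with SEM.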

For data set [13], the system named is Rattus norvegicus. The data set can be described thus: Antiinflammatory activity in Sprague-Dawley rat assessed as inhibition of carrageenam-induced paw edema at 100 mg/kg, po administered 1 hr before carrageenan challenge measured after 3 hrs by Plethysmometer. The format is functional. The procedure, abridged: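 Male Sprague-Dawley rats (160-180 g), three per group, received the test compound orally as a suspension in water with 1% methyl cellulose. One hour later, 0.05 mL of 1% carrageenan in 0.9% NaCl was injected subcutaneously into the right hind paw plantar skin. Controls received vehicle alone. Paw volume was read at 0 and 3 h, and % inhibition was reported with SEM (n = 3).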

Consider `COc1ccc2c(c1)c(CC(=O)OCCS(=O)(=O)NO)c(C)n2C(=O)c1ccc(Cl)cc1`, for which the Activity in data set [1] is listed as 3.2%; in [2] it was 20%; in data set [3] it was 1%; in data set [4], 1%; in [5], 0%; in data set [8], 0%. Also, the Activity in data set [9] came to 1%; in [11], 44.5%. Moreover, in the data set with Rattus norvegicus [6], the UI is given as 0. Besides, the ED50 in the data set with Rattus norvegicus [7] was 19.1 µmol/kg. It took 77.7 µM to reach half-maximal inhibition in data set [10] (IC50).

Consider `CC(C)Cc1ccc(C(C)C(=O)OCCS(=O)(=O)NO)cc1` (configuration not stated), for which the Activity is listed as 2.1% in data set [1]; 25% in [2]; 7% in data set [3]; 0% in data set [4]; 0% in data set [5]; 0% in [8]. Moreover, the Activity in data set [9] is on record as 24%; in data set [11], 46.3%. Moreover, the inhibition in vivo at 327 µmol/kg in the data set with Rattus norvegicus [12] was 79.5%. The same compound returned an IC50 in data set [10] of 1.1 µM.

Consider `COc1ccc2c(c1)c(CC(=O)O)c(C)n2C(=O)c1ccc(Cl)cc1` [INDOMETHACIN], for which the UI with Rattus norvegicus [6] is given as 64.5.

As to `CONS(=O)(=O)CCOC(=O)C(C)c1ccc(CC(C)C)cc1` (configuration not stated), the Activity worked out at 0.9% in data set [1]; 0% in data set [2]; 0% in data set [3]; 0% in [4]; 0% in [5]; 0% in [8]. Moreover, the Activity was 0% in data set [9] and 4.3% in data set [11]. Moreover, the inhibition in vivo at 327 µmol/kg in the data set on Rattus norvegicus [12] is 78.9%. Moreover, in data set [10], the IC50 came out at 14.6 µM.

With `O=C(Cc1ccccc1)OCCS(=O)(=O)NO`, the Activity in data set [1] is reported as 4.8%; in data set [2], 23%; in data set [3], 7%; in [4] it was 0%; in [5], 0%; in data set [8] it was 0%. For the same compound, the figures for the Activity in data set [9] and in [11] were 21% and 54.3%, respectively. In the data set with Rattus norvegicus [13], the inhibition in vivo at 100 mg/kg was 12.4%. The compound also returned an IC50 in data set [10] greater than 100 µM.

As for `CCS(=O)(=O)NO` [ETHANESULFONYLHYDROXAMIC ACID], the Activity in [1] amounted to 1.4%; in data set [2], 24%; in data set [3], 0%; in [4] it was 0%; in data set [5], 0%; in data set [8] it was 0%. For the same compound, the Activity in data set [9] is 7%; in data set [11], 54.5%. In data set [10], the IC50 is greater than 100 µM.

In the case of `COc1ccc2cc([C@H](C)C(=O)O)ccc2c1` [NAPROXEN], the ED50 in the data set with Rattus norvegicus [7] came out at 29.7 µmol/kg.

As to `COc1ccc2cc([C@H](C)C(=O)OCCS(=O)(=O)NO)ccc2c1`, the Activity in [1] was found to be 1.3%; in data set [2], 24%; in data set [3], 4%; in data set [4], 2%; in data set [5] it was 0%; in data set [8], 0%. In addition, the Activity in [9] stood at 23%; in [11], 52.9%. Also, the ED50 in the data set with Rattus norvegicus [7] was found to be 11.8 µmol/kg. In data set [10], this compound showed an IC50 of 4.5 µM.
